{"source": "ChEMBL document CHEMBL4229446", "about": "“Development of Novel Monoamine Oxidase-B (MAO-B) Inhibitors with Reduced Blood-Brain Barrier Permeability for the Potential Management of Noncentral Nervous System (CNS) Diseases” (J Med Chem, 2018)", "key": {"[1]": {"tested_on": "Mus musculus", "assay": "Acute toxicity in C57BL/6 mouse assessed as lethargy at 10.8 mg/kg, po after 1 hr post-injection", "type": "organism-based", "settings": "in vivo"}, "[2]": {"assay": "Tmax in C57BL/6 mouse plasma at 10.8 mg/kg, iv administered as single dose measured 24 hrs by UPLC-MS/MS analysis", "type": "ADME, organism-based", "summary_of_the_method": "(§1)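 Plasma extracted by protein precipitation/phospholipid removal; brain weighed, homogenised in 50 mM ammonium formate, extracted in acidified organic solvent, ng/g taken as ng/mL. Quantified by UPLC-MS/MS (MRM); parameters by noncompartmental analysis.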"}, "[3]": {"assay": "Metabolic stability in human plasma assessed as parent compound remaining at 5 uM after 4 hrs by UPLC-MS/MS analysis", "type": "ADME, cell-free", "settings": "read-out: Stability", "summary_of_the_method": "(§2)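 Compound at 5 μM was incubated in mouse or human plasma at 37 °C with shaking. Sampled at 0, 5, 15, 30, 60, 120 and 240 min and stopped with ice-cold acetonitrile/0.1% formic acid containing internal standard. Supernatants analysed by UPLC-MS/MS for parent remaining. Run in triplicate.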"}, "[4]": {"assay": "Cmax in C57BL/6 mouse brain at 10.8 mg/kg, iv administered as single dose measured 24 hrs by UPLC-MS/MS analysis", "type": "ADME, organism-based", "set-up": "dose 10.8 mg/kg, route intravenous", "summary_of_the_method": "(§3)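 21 animals dosed at 0 min, 3 sacrificed at each of 0, 5, 15, 30 min, 1, 4 and 24 h. Plasma was extracted by protein precipitation with phospholipid removal. Brain was weighed, bead-homogenised in 50 mM ammonium formate and extracted in acidified organic solvent. Quantified by UPLC-MS/MS (MRM). Brain ng/g taken as ng/mL. Parameters came from noncompartmental analysis. Kp = AUClast brain/plasma.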"}, "[5]": {"assay": "AUClast in C57BL/6 mouse plasma at 10.8 mg/kg, iv administered as single dose measured 24 hrs by UPLC-MS/MS analysis", "type": "ADME, organism-based", "set-up": "dose 10.8 mg/kg, route intravenous, time 0 - last", "summary_of_the_method": "as §1"}, "[6]": {"assay": "Apparent half-life of the terminal disposition phase in C57BL/6 mouse plasma at 10.8 mg/kg, iv administered as single dose measured 24 hrs by UPLC-MS/MS analysis", "type": "ADME, organism-based", "settings": "read-out: t1/2 lambda z (converted)", "summary_of_the_method": "as §1"}, "[7]": {"assay": "Apparent half-life of the terminal disposition phase in C57BL/6 mouse brain at 10.8 mg/kg, iv administered as single dose measured 24 hrs by UPLC-MS/MS analysis", "type": "ADME, organism-based", "settings": "read-out: t1/2 lambda z (converted)", "summary_of_the_method": "as §3"}, "[8]": {"assay": "AUClast in C57BL/6 mouse brain at 10.8 mg/kg, iv administered as single dose measured 24 hrs by UPLC-MS/MS analysis", "type": "ADME, organism-based", "set-up": "dose 10.8 mg/kg, route intravenous, time 0 - last", "summary_of_the_method": "as §3"}, "[9]": {"tested_on": "Mus musculus", "assay": "Acute toxicity in C57BL/6 mouse assessed as lethargy at 10.8 mg/kg, iv after 1 hr post-injection", "type": "organism-based", "settings": "in vivo"}, "[10]": {"tested_on": "Mus musculus", "assay": "Acute toxicity in C57BL/6 mouse assessed as piloerection at 10.8 mg/kg, po after 1 hr post-injection", "type": "organism-based", "settings": "in vivo"}, "[11]": {"assay": "Ratio of AUClast in brain to plasma in C57BL/6 mouse at 10.8 mg/kg, iv administered as single dose measured 24 hrs by UPLC-MS/MS analysis", "type": "ADME, organism-based", "summary_of_the_method": "as §3"}, "[12]": {"assay": "Metabolic stability in human liver microsomes assessed as parent compound remaining at 1 uM after 60 mins by UPLC-MS/MS analysis", "type": "ADME, microsome", "settings": "microsomes, 1 h, 1 µM", "summary_of_the_method": "(§4)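 Compound at 1 μM with 0.5 mg/mL mouse or human liver microsomes in 100 mM potassium phosphate pH 7.4, 3.3 mM MgCl2, 1 mM NADPH, at 37 °C. Started with NADPH; minus-NADPH control run. Stopped at 0, 5, 15, 30, 45 and 60 min with acetonitrile/formic acid plus internal standard. Parent remaining by UPLC-MS/MS, in triplicate.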"}, "[13]": {"assay": "Cmax in C57BL/6 mouse plasma at 10.8 mg/kg, iv administered as single dose measured 24 hrs by UPLC-MS/MS analysis", "type": "ADME, organism-based", "set-up": "dose 10.8 mg/kg, route intravenous", "summary_of_the_method": "as §1"}, "[14]": {"tested_on": "Mus musculus", "assay": "Acute toxicity in C57BL/6 mouse assessed as lethargy at 10.8 mg/kg, sc after 1 hr post-injection", "type": "organism-based", "settings": "in vivo"}, "[15]": {"assay": "Metabolic stability in mouse liver microsomes assessed as parent compound remaining at 1 uM after 60 mins by UPLC-MS/MS analysis", "type": "ADME, microsome", "settings": "microsomes, 1 h, 1 µM", "summary_of_the_method": "as §4"}, "[16]": {"tested_on": "Mus musculus", "assay": "Acute toxicity in C57BL/6 mouse assessed as piloerection at 10.8 mg/kg, sc after 1 hr post-injection", "type": "organism-based", "settings": "in vivo"}, "[17]": {"assay": "Metabolic stability in mouse plasma assessed as parent compound remaining at 5 uM after 4 hrs by UPLC-MS/MS analysis", "type": "ADME, cell-free", "settings": "read-out: Stability", "summary_of_the_method": "as §2"}, "[18]": {"assay": "Tmax in C57BL/6 mouse brain at 10.8 mg/kg, iv administered as single dose measured 24 hrs by UPLC-MS/MS analysis", "type": "ADME, organism-based", "summary_of_the_method": "as §1"}, "[19]": {"tested_on": "Mus musculus", "assay": "Acute toxicity in C57BL/6 mouse assessed as piloerection at 10.8 mg/kg, iv after 1 hr post-injection", "type": "organism-based", "settings": "in vivo"}}}
{"smiles": "C#CCN(C)[C@H](C)Cc1ccccc1", "note": "[SELEGILINE]", "values": [{"measurement": "Activity", "setting": "[1]", "result": "Toxic"}, {"measurement": "Tmax", "setting": "[2]", "result": 5, "unit": "min"}, {"measurement": "remaining at 4 h, 5 µM", "setting": "[3]", "result": 55, "unit": "%"}, {"measurement": "Cmax", "setting": "[4]", "result": 4220, "unit": "ng/mL"}, {"measurement": "AUC(0-t) at 24 h", "setting": "[5]", "result": 242, "unit": "ng·h/mL"}, {"measurement": "half-life", "setting": "[6]", "result": 33.6, "unit": "min"}, {"measurement": "half-life", "setting": "[7]", "result": 17.4, "unit": "min"}, {"measurement": "AUC(0-t) at 24 h", "setting": "[8]", "result": 1390, "unit": "ng·h/mL"}, {"measurement": "Activity", "setting": "[9]", "result": "Toxic"}, {"measurement": "Activity", "setting": "[10]", "result": "Toxic"}, {"measurement": "Kp at 24 h", "setting": "[11]", "result": 5.73}, {"measurement": "Stability", "setting": "[12]", "result": "Unstable"}, {"measurement": "Cmax", "setting": "[13]", "result": 569, "unit": "ng/mL"}, {"measurement": "Activity", "setting": "[14]", "result": "Toxic"}, {"measurement": "Stability", "setting": "[15]", "result": "Unstable"}, {"measurement": "Activity", "setting": "[16]", "result": "Toxic"}, {"measurement": "remaining at 4 h, 5 µM", "setting": "[17]", "result": 61, "unit": "%"}, {"measurement": "Tmax", "setting": "[18]", "result": 5, "unit": "min"}, {"measurement": "Activity", "setting": "[19]", "result": "Toxic"}]}
